Published values collected from several papers.
Compare with care: the assays were run in different laboratories.
Target: Serine/threonine-protein kinase DCLK2 (DCLK2, Homo sapiens, UniProt Q8N568)
Residues used in one study (Q8N568 1-766): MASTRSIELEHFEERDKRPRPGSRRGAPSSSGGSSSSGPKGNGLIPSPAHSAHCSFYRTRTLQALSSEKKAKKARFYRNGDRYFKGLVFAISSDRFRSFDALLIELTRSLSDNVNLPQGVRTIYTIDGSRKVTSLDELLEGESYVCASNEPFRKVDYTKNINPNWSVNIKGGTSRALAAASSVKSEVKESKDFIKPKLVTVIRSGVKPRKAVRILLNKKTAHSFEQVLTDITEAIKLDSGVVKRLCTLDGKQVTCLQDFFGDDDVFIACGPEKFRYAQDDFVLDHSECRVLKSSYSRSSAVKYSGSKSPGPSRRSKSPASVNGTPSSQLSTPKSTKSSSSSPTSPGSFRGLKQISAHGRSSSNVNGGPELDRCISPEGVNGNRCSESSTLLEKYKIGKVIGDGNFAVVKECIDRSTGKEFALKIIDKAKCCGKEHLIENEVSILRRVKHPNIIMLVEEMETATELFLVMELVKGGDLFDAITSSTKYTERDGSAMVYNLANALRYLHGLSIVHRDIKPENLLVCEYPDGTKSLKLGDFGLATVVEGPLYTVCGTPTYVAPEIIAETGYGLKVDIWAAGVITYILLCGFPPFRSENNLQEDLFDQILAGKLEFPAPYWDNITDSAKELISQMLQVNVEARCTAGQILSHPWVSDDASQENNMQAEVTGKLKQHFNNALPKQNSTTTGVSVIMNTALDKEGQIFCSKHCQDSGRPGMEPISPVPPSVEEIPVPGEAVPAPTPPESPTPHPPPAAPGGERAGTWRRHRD

Structure (SMILES)	assay	setting	measurement	result
Cc1cc(NC(=O)c2cccc3cc(-c4cccc5[nH]nc(N)c45)ccc23)ccc1F	enzyme activity, inhibitor	0.1 µM	activity vs control	109%
Cc1c(NC(=O)c2cc(C(N)=O)nc3cc(F)ccc23)c(C(F)(F)F)nn1Cc1ccc(C(C)(C)C)cc1	cell-free assay, competition with immobilised ligand	1 µM	remaining binding	83%
COc1cc2ncnc(Nc3ccc(Oc4ccccc4)c(C)c3C)c2cc1OC	enzyme activity, inhibitor	1 µM	inhibition	3%
N#CCCc1ccc2c(c1)-c1[nH]c3ccc([N+](=O)[O-])cc3c1CC(=O)N2	cell-free assay	0.5 µM	remaining signal	104%
CS(=O)(=O)NCC[C@H](NC(=O)c1cncc2c1cnn2-c1ccc(F)cc1)c1ccnc(S(C)(=O)=O)c1	cell-free assay, competition with immobilised ligand	1 µM	remaining binding	100%
CC/C(=N\NC(=O)NCc1cccc(O)c1)c1ccc(O)c(C)c1O	enzyme activity, inhibitor	0.1 µM	inhibition	-8.9%
Cc1noc([C@H]2C[C@@H](c3ccc(C(F)(F)F)cc3)CN(C(=O)N3CCS(=O)(=O)C3)C2)n1	cell-free assay, competition with immobilised ligand	1 µM	remaining binding	100%
CN1CC(Oc2cnc(C#N)cc2-c2ccn3nc(NC(=O)C4CC4)cc3c2)C1	enzyme activity, inhibitor	1 µM	inhibition	-1%
CCCS(=O)(=O)Nc1ccc(F)c(C(=O)c2c[nH]c3ncc(-c4ccc(Cl)cc4)cc23)c1F	enzyme activity, inhibitor	1 µM	inhibition	< 10%
CC(C)(C)c1nc(-c2cccc(NS(=O)(=O)c3c(F)cccc3F)c2F)c(-c2ccnc(N)n2)s1	enzyme activity, inhibitor, radiometric	1 µM	remaining activity	77%
CO[C@H]1CC[C@H](CNc2ccc(S(=O)(=O)NC(=O)c3ccc(N4CCN(CC5=C(c6ccc(Cl)cc6)CC(C)(C)CC5)CC4)cc3Oc3cnc4[nH]ccc4c3)cc2[N+](=O)[O-])CC1	cell-free assay, competition with immobilised ligand	1 µM	remaining binding	100%
Cn1cncc1C1=CN(c2ncnc3[nH]cnc23)CCS1	enzyme activity, inhibitor, radiometric	2 µM	inhibition	14.2%
Cc1nccc(COC(=O)N2C[C@@H]3[C@@H](CNC(=O)c4ccc5[nH]nnc5c4)[C@@H]3C2)n1	cell-free assay, competition with immobilised ligand	1 µM	remaining binding	100%
C[S+]([O-])c1ccc(-c2nc(-c3ccncc3)c(-c3ccc(F)cc3)[nH]2)cc1 (centres unmarked)	cell-free assay	0.5 µM	remaining signal	99.8%
Cc1ccc(Nc2nccc(N(C)c3ccc4c(C)n(C)nc4c3)n2)cc1S(N)(=O)=O	enzyme activity, inhibitor	0.3 µM	inhibition	-2%
CNC(=O)Nc1ccc2c(c1)CC[C@@]21OC(=O)N(CC(=O)N(Cc2ccc(F)cc2)[C@@H](C)C(F)(F)F)C1=O	cell-free assay, competition with immobilised ligand	1 µM	remaining binding	70%
O=C(Nc1cnn(-c2csc(C(=O)NC3COC3)c2)c1)Nc1c(F)cccc1Cl	enzyme activity, inhibitor	5 µM	remaining activity	94.3%
CCS(=O)(=O)c1cc2cc(C[C@@](O)(CC(C)(C)c3ccc(F)cc3C(N)=O)C(F)(F)F)[nH]c2cn1	cell-free assay, competition with immobilised ligand	1 µM	remaining binding	100%
CNc1cccc2cc(C(=O)Nc3ccc(C(=O)O)cc3)c(=O)[nH]c12	enzyme activity, inhibitor	10 µM	inhibition	-1.4%
Cc1cnc(NC2CCOCC2)nc1-n1cnc(C(=O)NC(CN)c2cc(F)cc(Cl)c2)c1 (centres unmarked)	enzyme activity, inhibitor, radiometric	1 µM	remaining activity	83%
O=C1NC(=O)c2cc(Nc3ccc(F)cc3)c(Nc3ccc(F)cc3)cc21	cell-free assay	0.5 µM	remaining signal	100%
CCN(CC)CCNC(=O)c1c(C)[nH]c(/C=C2\C(=O)Nc3ccc(F)cc32)c1C	enzyme activity, inhibitor	0.3 µM	inhibition	-2%
Nc1ncnc2occ(-c3ccc(NC(=O)Nc4cc(C(F)(F)F)ccc4F)cc3)c12	cell-free assay, inhibitor	20 µM	remaining signal	100%
